Compound activity from PubChem BioAssay.
An excerpt weighted towards active compounds, which were near 2.8% of everything screened.
PAFAH1B3 inh: blocks human PAF acetylhydrolase 1B catalytic subunit 3 | AID 492972 | inhibition, % at 3.39 µM | 0.28% of 340,000 active | recombinant PAFAH1B3, FP-rhodamine probe, fluorescence polarization;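 active = inhibition above the screen-wide average of all tested compounds plus 3 SD, cut at about 25% in these data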;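 also: 0% = enzyme with DMSO only and 100% = wells lacking PAFAH1B3 protein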
Target sequence (Q15102 whole entry, looked up): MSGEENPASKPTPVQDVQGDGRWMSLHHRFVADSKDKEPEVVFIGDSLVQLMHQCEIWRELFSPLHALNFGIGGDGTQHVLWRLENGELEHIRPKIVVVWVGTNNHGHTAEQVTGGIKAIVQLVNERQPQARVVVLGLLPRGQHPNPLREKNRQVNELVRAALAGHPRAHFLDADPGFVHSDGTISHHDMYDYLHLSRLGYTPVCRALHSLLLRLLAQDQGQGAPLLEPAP
pPAFAH inh: inhibitors of human plasma PAF acetylhydrolase (pPAFAH). Q13093. recombinant pPAFAH, FP-rhodamine probe fluorescence polarization. inhibition, % at 3.39 µM. 1.5% of 330,000 active. AID 463082;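 active = inhibition above the mean inhibition across the screen plus 3 SD, cut at about 25% in these data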;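 also: inhibitors block binding of the rhodamine activity-based probe so polarization drops; 0% = enzyme with DMSO and 100% = wells lacking pPAFAH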
ABHD4 inh: ABHD4 (mouse) inhibition, primary FP screen | Q8VD66 | purified mABHD4, FP-Rh probe fluorescence polarization | inhibition, % at 8.92 µM | 0.54% of 370,000 active | AID 720543;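 active = inhibition exceeding the mean over every tested compound plus 3 SD, cut at about 30% in these data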;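 also: 0% = plate median of compound wells and 100% = S159A mutant with DMSO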
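System: mouse ABHD4 enzyme, wild type / Medium: HEPES pH 7.0, NaCl, Pluronic buffer / Reagent: FP-Rh activity-based fluorescent probe / Control set: S159A mutant high control, sample median low control / Detection: fluorescence polarization with parallel and perpendicular emission, 525/598 nm / Schedule: 45 min + 60 min at 25 °C / Compound dosing: 8.92 µM, single dose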
PAFAH2 FP inh: inhibitors of human PAFAH2 | inhibition, % at 3.39 µM | 0.99% of 340,000 active | AID 492956 | Q99487 | recombinant PAFAH2, FP-rhodamine activity probe, fluorescence polarization;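 active = inhibition above the mean over all tested compounds plus 3 SD, cut at about 30% in these data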;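 also: inhibitors block probe labeling of enzyme so polarization drops; 0% = enzyme with DMSO and 100% = wells lacking PAFAH2 protein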
HTRA1 inhibitor: HTRA1 (human) protease inhibition; Q92743; recombinant HTRA1, FP-rhodamine activity-based probe, fluorescence polarization; inhibition, % at 5.96 µM; 0.5% of 340,000 active; AID 504803; in the data active = inhibition above about 36%;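 also: 0% = enzyme with DMSO and 100% = wells lacking enzyme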
PAFAH1B2 inh: inhibitors of human PAFAH1B2 | P68402 | recombinant PAFAH1B2, FP-rhodamine activity probe, fluorescence polarization | inhibition, % at 3.39 µM | 1.2% of 340,000 active | AID 492953;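 active = inhibition above the mean of all tested compounds plus 3 SD, cut at about 24% in these data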;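 also: 0% = enzyme with DMSO and 100% = wells lacking PAFAH1B2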
Target sequence (P68402 whole entry, looked up): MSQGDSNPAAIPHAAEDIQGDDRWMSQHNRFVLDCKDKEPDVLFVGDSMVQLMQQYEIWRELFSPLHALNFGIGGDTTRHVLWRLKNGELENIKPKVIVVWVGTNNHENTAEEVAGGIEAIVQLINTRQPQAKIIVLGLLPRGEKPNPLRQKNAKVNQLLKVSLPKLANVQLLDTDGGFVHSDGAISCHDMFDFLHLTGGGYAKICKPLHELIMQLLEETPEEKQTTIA
PAFAH2 confirm: confirmation of human PAFAH2 inhibitors; shares compounds with PAFAH2 FP inh; recombinant PAFAH2, FP-rhodamine activity probe, fluorescence polarization; inhibition, % at 3.39 µM; 65% of 2,300 active;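 active = mean inhibition over three repeats above a set limit taken from the earlier primary screen, cut at about 30% in these data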;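 also: inhibitor blocks binding of rhodamine activity probe so polarization falls; 0% = enzyme with DMSO and 100% = wells lacking PAFAH2 protein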
HTRA1 conf: HTRA1 (human) inhibition, confirmation. 66% of 1,600 active. recombinant HTRA1, FP-rhodamine activity-based probe, fluorescence polarization. inhibition, % at 5.96 µM. shares compounds with HTRA1 inhibitor;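 active = mean inhibition over three repeats above a set limit taken from the earlier primary screen, cut at about 37% in these data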;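 also: 0% = HTRA1 with DMSO and 100% = wells lacking HTRA1; inhibitors block probe binding so polarization drops and inhibition rises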
mABHD4 conf: ABHD4 (mouse) inhibition, FP confirmation. shares compounds with ABHD4 inh. purified mABHD4, FP-Rh probe fluorescence polarization. inhibition, % at 8.92 µM. 55% of 1,800 active;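 active = mean inhibition across replicates above the hit cutoff set in the primary screen, cut at about 30% in these data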;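 also: 0% = wild-type ABHD4 with DMSO and 100% = catalytically dead S159A mutant with DMSO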
Active calls of the source: *.

CCN(CC)S(=O)(=O)c1ccc(O)c(C(=O)OCC(=O)N2c3ccccc3CC2C)c1 (stereo unspecified) was read as PAFAH1B3 inh 2, pPAFAH inh 16, ABHD4 inh 56*, PAFAH2 FP inh 75*, HTRA1 inhibitor -10, PAFAH1B2 inh 16, PAFAH2 confirm 75* and mABHD4 conf 58*.
Screening Cc1c(C#N)c(O)[nH]c(=O)c1N=Nc1ccc(S(N)(=O)=O)cc1 returned PAFAH1B3 inh 14, pPAFAH inh 19, ABHD4 inh 39*, PAFAH2 FP inh 47*, HTRA1 inhibitor 9, PAFAH1B2 inh 9, PAFAH2 confirm 29 and mABHD4 conf 47*.
For CCCSC1=N/C(=C\c2ccc([N+](=O)[O-])o2)C(=O)S1 the results were PAFAH1B3 inh 17, ABHD4 inh 38*, PAFAH2 FP inh 40*, HTRA1 inhibitor 18, PAFAH1B2 inh 7, PAFAH2 confirm 20 and mABHD4 conf 7.
Screening O=C1NC[C@@H]2CCCN2C1=O returned ABHD4 inh 5.
For Cc1ccc(OCCn2c(CCNC(=O)C3CCCCCC3)nc3ccccc32)cc1 the results were ABHD4 inh -7.
COc1ccc(-c2nnc(SCC(=O)Nc3ccc(S(=O)(=O)Nc4nccs4)cc3)n2-c2ccc(OC)cc2)cc1 was read as ABHD4 inh -28.
Screening O=C(NC1CCCCN(Cc2cccc(Cl)c2)C1=O)c1cccs1 (stereo unspecified) returned ABHD4 inh 0.
`COc1ccccc1NS(=O)(=O)c1ccc(O)c(C(=O)OCC(=O)N2c3ccccc3CC2C)c1` (stereo unspecified) gave PAFAH1B3 inh 4, pPAFAH inh 13, ABHD4 inh 35*, PAFAH2 FP inh 57*, HTRA1 inhibitor -13, PAFAH1B2 inh 14, PAFAH2 confirm 47* and mABHD4 conf 29.
Cc1cccc(CCNC(=O)Cn2nc(-c3ccccc3)ccc2=O)c1 was read as ABHD4 inh -1.
COC(=O)CSc1nnc(-c2cccs2)o1 was read as ABHD4 inh 4.
O=[N+]([O-])c1cc(Br)c(O)c(/C=N/Nc2nnnn2-c2cccc3ccccc23)c1 was read as PAFAH1B3 inh 21, pPAFAH inh 34*, ABHD4 inh 39*, PAFAH2 FP inh 35*, HTRA1 inhibitor 24, PAFAH1B2 inh 18, PAFAH2 confirm 24 and mABHD4 conf 65*.
N#C/C(=C\c1ccc(O)c(O)c1)C(=O)N1CCc2ccccc21 was read as PAFAH1B3 inh 23, pPAFAH inh 3, ABHD4 inh 55*, PAFAH2 FP inh 49*, HTRA1 inhibitor 71*, PAFAH1B2 inh 10, PAFAH2 confirm 33*, HTRA1 conf 86* and mABHD4 conf 16.
COC(=O)[C@]12C[C@H](CC(=O)N3CCCCC3)C(=O)N(CCc3ccc(OC)c(OC)c3)C1=C[C@H](C(C)C)O[C@@H]2C1CC1 was read as ABHD4 inh 6.
`O=C1/C(=C/c2ccco2)SC(=S)N1c1cccnc1` gave PAFAH1B3 inh 14, ABHD4 inh 31*, PAFAH2 FP inh 32*, HTRA1 inhibitor 21, PAFAH1B2 inh 7, PAFAH2 confirm 18 and mABHD4 conf 6.
Screening Cc1ccc[n+](C2C(c3ccc([N+](=O)[O-])cc3)C(C#N)=C([S-])NC2(O)C2CC2)c1 (stereo unspecified) returned PAFAH1B3 inh -1, pPAFAH inh 8, ABHD4 inh 10, PAFAH2 FP inh 2, HTRA1 inhibitor 4 and PAFAH1B2 inh 2.
